TAAR1 antag: human TAAR1 antagonism; CHO RD-HGA16 TAAR1, Fluo-8 calcium fluorescence, antagonist; inhibition, % at 3 µM; Q96RJ0; 360,000 tested, 1.5% active;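 active = inhibition above a per-plate cutoff, the mean inhibition of test compounds on that plate plus 3 SD, cut at about 49% in these data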;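 also: 0% = DMSO plus EC80 beta-PEA response and 100% = DMSO alone without agonist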
Target sequence (Q96RJ0 whole entry, looked up): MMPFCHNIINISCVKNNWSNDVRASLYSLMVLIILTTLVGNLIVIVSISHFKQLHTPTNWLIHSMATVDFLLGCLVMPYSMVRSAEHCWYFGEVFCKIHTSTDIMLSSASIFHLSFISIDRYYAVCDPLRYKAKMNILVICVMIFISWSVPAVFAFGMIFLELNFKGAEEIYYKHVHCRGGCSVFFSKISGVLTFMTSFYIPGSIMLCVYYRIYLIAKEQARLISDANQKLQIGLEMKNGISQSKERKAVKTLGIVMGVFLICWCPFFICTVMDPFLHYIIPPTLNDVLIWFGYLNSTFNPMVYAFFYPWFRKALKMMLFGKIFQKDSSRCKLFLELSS
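Material: RD-HGA16 CHO cells with stable hTAAR1 and Gα16; Dosing: single nominal final test compound concentration of 3 µM; Schedule: seeding 17-24 h prior, 75-min 37 °C, 30-min RT dye loading; Detection: kinetic Fluo-8 calcium fluorescence measurement; Measure: % inhibition from peak post-agonist over basal fluorescence ratio; Benchmarks: vehicle and agonist controls.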
GPR7 antag: antagonists of human GPR7 (neuropeptides B/W receptor 1). inhibition, % at 4.4 µM. AID 1861. GPR7-expressing cells, fluorescence antagonist assay. 290,000 tested, 1.1% active. P48145; in the data active = inhibition above about 16%, passing the limit was not always enough;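 also: cells stimulated with the agonist NPW; 0% = agonist with vehicle and 100% = vehicle without agonist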
Target sequence (P48145 whole entry, looked up): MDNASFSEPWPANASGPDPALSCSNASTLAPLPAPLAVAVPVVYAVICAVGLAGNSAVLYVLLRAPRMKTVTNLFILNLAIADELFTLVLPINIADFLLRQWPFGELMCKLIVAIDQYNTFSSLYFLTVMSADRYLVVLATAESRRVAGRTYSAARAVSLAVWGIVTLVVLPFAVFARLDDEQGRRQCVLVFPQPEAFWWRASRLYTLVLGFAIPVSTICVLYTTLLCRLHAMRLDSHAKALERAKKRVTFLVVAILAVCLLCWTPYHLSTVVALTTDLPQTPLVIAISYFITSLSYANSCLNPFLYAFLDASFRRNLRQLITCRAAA
CHO parental Ca: counter-screen for OX1R antagonists: effect in parental CHO cells; inhibition, % at 5.6 µM; 330,000 tested, 0.63% active; parental CHO-K1, ATP-induced calcium, Fluo-8 fluorescence;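 active = inhibition above that plate's mean sample inhibition plus 3 SD, cut at about 26% in these data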;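 also: 0% = ATP-challenged DMSO wells and 100% = DMSO wells without ATP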
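Measured by: calcium-sensitive Fluo-8 fluorescence / Test system: CHO parental line / Controls: ATP-challenged DMSO wells low, unchallenged DMSO wells high / Measure: % inhibition / Compound: single nominal dose of 5.6 µM per compound / Replicates: single well per compound, no replicates / Reagent: ATP as calcium-mobilizing challenge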
OX1R antag-1: OX1R (human) antagonism; inhibition, % at 6.6 µM; 330,000 tested, 1.8% active; OX1R-expressing cells, FRET antagonist read-out; O43613; AID 485270; in the data active = inhibition mostly above about 38%, no sharp cut-off; inactive = mostly below about 40%;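 also: 0% = agonist challenge alone and 100% = reference antagonist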
OX1R antag-2: blocks the human orexin 1 receptor; O43613; CHO/OX1R cells, Fluo-8 calcium fluorescence, orexin A; inhibition, % at 5 µM; 330,000 tested, 0.43% active;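 active = inhibition above its plate's threshold, mean inhibition of all tested compounds on the plate plus 3 SD, cut at about 37% in these data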;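 also: 0% = orexin A challenge wells and 100% = SB-334867-A antagonist wells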
TAAR1 agonist: human TAAR1 agonism. 360,000 tested, 0.99% active. AID 624467. CHO RD-HGA16 TAAR1, Fluo-8 calcium fluorescence; vehicle wells 0%, saturating PEA agonist 100%. Q96RJ0. activation, % at 3 µM;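 active = activation above the mean activation of all test compounds in the run plus 3 SD, cut at about 38% in these data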
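System: CHO-derived RD-HGA16 cells with stable Gα16 and human TAAR1 / Times: 17-24 h plating, Fluo-8 75 min 37 °C, 30 min RT / Technique: calcium-sensitive Fluo-8 signal, excitation 470-495, emission 515-575 nm / Measure: % activation relative to PEA EC100 response / Benchmarks: DMSO and PEA EC100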
GPR7 antag cf: confirmation of human GPR7 antagonists. shares compounds with GPR7 antag. GPR7-expressing cells, calcium fluorescence antagonist mode. inhibition, % at 4.4 µM. 2,400 tested, 52% active. AID 1952; in the data active = inhibition above about 24%;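 also: stimulated with the GPR7 agonist NPW; 0% = agonist plus vehicle and 100% = vehicle alone without agonist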
MCHR1 antagonist: counter-screen for GPR7 antagonists: antagonists of human MCHR1 | shares compounds with GPR7 antag | MCHR1-expressing cells, fluorescence antagonist assay | inhibition, % at 4.4 µM | 2,400 tested, 62% active; in the data active = inhibition above about 22%;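 also: 0% = vehicle with agonist and 100% = vehicle without agonist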
An asterisk follows results filed as active. In the library only some 4.6% were active in any assay of this set; here they are far more common.

How did COC(=O)[C@@]12C[C@@H](CC(=O)N3CCOCC3)C(=O)N(Cc3ccc4c(c3)OCO4)C1=CCC(C)(C)C2 do in these assays?
TAAR1 antag: 9; TAAR1 agonist: 1

What do the screens show for `O=C(CN1C(=O)COc2ccccc21)N1CCOCC1`?
TAAR1 antag: -5; GPR7 antag: 32*; CHO parental Ca: -13; OX1R antag-1: 10; OX1R antag-2: 1; TAAR1 agonist: 3; GPR7 antag cf: -3; MCHR1 antagonist: -1

Results for CN(C)CCN(C(=O)c1ccc2c(c1)OCCO2)c1nc2ccc(Cl)cc2s1 ?
TAAR1 antag: 23; GPR7 antag: -16; CHO parental Ca: -10; OX1R antag-1: 19; OX1R antag-2: -16; TAAR1 agonist: 2

Results for Cc1ccccc1CN1[C@@H](C)[C@H](c2ccccc2)Oc2cccc(NCCc3ccccc3)c2S1(=O)=O ?
TAAR1 antag: -2; TAAR1 agonist: 31

What do the screens show for `CN(Cc1ccccc1)C(=O)c1csc(COCCO)n1`?
TAAR1 antag: -3; TAAR1 agonist: 1

What do the screens show for `COc1ccccc1C(=O)NCC[N+](C)(C)C`?
TAAR1 antag: 2; TAAR1 agonist: 1

What do the screens show for `CCN(C(=O)COC(=O)/C=C/c1c(C)nn(-c2ccccc2)c1C)c1c(N)n(Cc2ccccc2)c(=O)[nH]c1=O`?
TAAR1 antag: 17; TAAR1 agonist: 7

Results for CC(C)(C)C(=O)/C(=C/c1ccc(Cl)cc1)n1cncn1 ?
TAAR1 antag: -13; GPR7 antag: -2; TAAR1 agonist: -1

What do the screens show for `CCCCNc1c(-c2ccc(OC)c(SC(C)CC)c2)nc2ccc(Cl)cn12` (centres undefined)?
TAAR1 antag: 23; CHO parental Ca: -12; OX1R antag-1: 15; OX1R antag-2: -18; TAAR1 agonist: 7

Results for C[C@@H](NC(=O)[C@@H]1CCCN1C(=O)[C@@H]1CCCN1C(=O)OC(C)(C)C)c1ccccc1 ?
TAAR1 antag: -6; TAAR1 agonist: 6

What do the screens show for `Cc1cccc(NC(=O)C2(c3ccc([N+](=O)[O-])cc3)CCCC2)c1`?
TAAR1 antag: 0; GPR7 antag: 33*; CHO parental Ca: 36*; OX1R antag-1: 27; OX1R antag-2: 41; TAAR1 agonist: 48*; GPR7 antag cf: 36*; MCHR1 antagonist: 36*

How did Cc1cccc(CSCCNC(=O)CSCc2ccc([N+](=O)[O-])cc2)c1 do in these assays?
TAAR1 antag: 22; GPR7 antag: 53*; CHO parental Ca: 0; OX1R antag-1: 17; OX1R antag-2: -14; TAAR1 agonist: 1; GPR7 antag cf: 36*; MCHR1 antagonist: 73*

How did CSc1nsc(SC)c1C(=O)N1CCN(S(=O)(=O)c2ccc(C)cc2)C1C(C)C (centres undefined) do in these assays?
TAAR1 antag: 49*; GPR7 antag: 27*; CHO parental Ca: -24; OX1R antag-1: 31; OX1R antag-2: -17; TAAR1 agonist: 9; GPR7 antag cf: 17; MCHR1 antagonist: 46*

What do the screens show for `O=C(Nc1ccc2c(c1)OCCO2)C(CCc1ccccc1)N1CCC(Cc2ccccc2)CC1` (centres undefined)?
TAAR1 antag: 0; TAAR1 agonist: 3

What do the screens show for `Cc1cccc(OCC(O)Cn2c(=N)n(Cc3ccccc3)c3ccccc32)c1` (centres undefined)?
TAAR1 antag: -41; GPR7 antag: 31*; CHO parental Ca: 19; OX1R antag-1: -8; OX1R antag-2: 18; TAAR1 agonist: 8; GPR7 antag cf: 36*; MCHR1 antagonist: 69*

Results for Cc1ccc(CN(C(=O)c2c(F)cccc2F)C2CC(C)(C)NC(C)(C)C2)o1 ?
TAAR1 antag: 5; GPR7 antag: 25*; CHO parental Ca: 0; OX1R antag-1: 12; OX1R antag-2: -12; TAAR1 agonist: 5; GPR7 antag cf: 9; MCHR1 antagonist: 3

What do the screens show for `COc1ccc(C(=O)OCC(=O)NC(=O)NC2CCCC2)cc1[N+](=O)[O-]`?
TAAR1 antag: 4; CHO parental Ca: -6; OX1R antag-1: 7; OX1R antag-2: -10; TAAR1 agonist: 3

How did COc1ccccc1CCNC(=O)C(=O)c1cn(CC(=O)N2CCOCC2)c2ccccc12 do in these assays?
TAAR1 antag: -6; GPR7 antag: 1; CHO parental Ca: -14; OX1R antag-1: 12; OX1R antag-2: -31; TAAR1 agonist: 12

Results for CCOc1ccc(NC(=O)CN2C(=O)S/C(=C/c3cccn3C)C2=O)cc1 ?
TAAR1 antag: 16; GPR7 antag: 0; CHO parental Ca: -11; OX1R antag-1: 44; OX1R antag-2: -1; TAAR1 agonist: 3

How did O=C(Nc1ccc(Cl)c(Cl)c1)c1ccc2c(c1)OCO2 do in these assays?
TAAR1 antag: 10; GPR7 antag: 27*; CHO parental Ca: -7; OX1R antag-1: 21; OX1R antag-2: -9; TAAR1 agonist: 3; GPR7 antag cf: 13; MCHR1 antagonist: 32*

How did C=C(c1ccccc1)c1ccccc1N do in these assays?
TAAR1 antag: -5; CHO parental Ca: -4; OX1R antag-1: 34; OX1R antag-2: -9; TAAR1 agonist: 8

How did CC1CCCN(S(=O)(=O)c2ccc(S(=O)(=O)NC(C)c3cccs3)cc2)C1 (centres undefined) do in these assays?
TAAR1 antag: 14; GPR7 antag: 48*; CHO parental Ca: 1; OX1R antag-1: 11; OX1R antag-2: -9; TAAR1 agonist: 11; GPR7 antag cf: 53*; MCHR1 antagonist: 32*

What do the screens show for `O=C(CN1CCOc2ccccc21)NC1CCCCCCC1`?
TAAR1 antag: 3; GPR7 antag: 25*; CHO parental Ca: -5; OX1R antag-1: 16; OX1R antag-2: -19; TAAR1 agonist: 1; GPR7 antag cf: 7; MCHR1 antagonist: 5

How did COc1ccc(CC2(CO)CCN(C(C)Cc3ccc(Cl)cc3)CC2)cc1 (centres undefined) do in these assays?
TAAR1 antag: -6; GPR7 antag: 21*; CHO parental Ca: -15; OX1R antag-1: 5; OX1R antag-2: -31; TAAR1 agonist: 14; GPR7 antag cf: 5; MCHR1 antagonist: 20

What do the screens show for `CCOc1ccc(NS(=O)(=O)c2cc(OC)ccc2OC)cc1`?
TAAR1 antag: -19; GPR7 antag: -7; CHO parental Ca: -6; OX1R antag-1: 7; OX1R antag-2: -8; TAAR1 agonist: 8

Source: PubChem BioAssay (The Scripps Research Institute Molecular Screening Center)
